Data from PMC6745485 (Heliyon, 2019).
Values joined by “and” are separate entries in the source; they are usually repeats but may differ in a detail not shown here. Equal values may be shown once. “Also recorded” adds a separate entry of the source.

Experiments:
Assay type in all cases: cell-based
rat PXR [1] = target: T1, rat PXR (Rattus norvegicus, UniProt Q9R1A7); experiment: Rat PXR reporter gene assay in COS-1 cells; details: for Agonistic activity REC20 PXR: concentration showing 20% of the agonistic activity of 1 μM PCN, ±SD; for PXR agonistic activity (in words): up to 30 μM
T1 sequence (Q9R1A7 1-431): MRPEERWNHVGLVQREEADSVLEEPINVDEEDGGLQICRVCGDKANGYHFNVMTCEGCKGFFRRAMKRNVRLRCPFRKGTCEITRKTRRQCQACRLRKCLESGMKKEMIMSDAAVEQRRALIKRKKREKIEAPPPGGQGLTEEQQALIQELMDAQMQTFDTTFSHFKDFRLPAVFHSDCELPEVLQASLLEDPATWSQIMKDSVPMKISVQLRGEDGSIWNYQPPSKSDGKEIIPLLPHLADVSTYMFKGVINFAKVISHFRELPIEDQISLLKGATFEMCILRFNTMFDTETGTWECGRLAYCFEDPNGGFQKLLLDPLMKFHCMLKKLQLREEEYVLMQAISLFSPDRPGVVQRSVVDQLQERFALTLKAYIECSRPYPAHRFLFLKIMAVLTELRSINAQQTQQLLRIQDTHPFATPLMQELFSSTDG
How it was run: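 COS-1 cells (1×10^4/well) co-transfected with rat PXR expression, reporter and Renilla control plasmids via jetPEI. After 24 h, test compound or 0.1% DMSO added in serum-free D-MEM for 24 h. Dual-luciferase read-out, firefly normalized to Renilla, fold vs vehicle. REC20: concentration reaching 20% of 1 μM PCN activity. Mean ± SD, ≥3 experiments in duplicate; Dunnett's test.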

rat CAR = target: T2, rat CAR (Rattus norvegicus, UniProt Q9QUS1); experiment: Rat CAR reporter gene assay in COS-1 cells; details: for Agonistic activity REC20 CAR: concentration showing 20% of the agonistic activity of 30 μM artemisinin; for Agonistic activity REC20 CAR / Inverse agonistic activity RIC20 CAR: ±SD; for Inverse agonistic activity RIC20 CAR: concentration showing 80% of the activity of the vehicle control; for CAR agonistic activity (in words) / CAR inverse agonistic activity (in words): up to 30 μM
T2 sequence (Q9QUS1 1-358): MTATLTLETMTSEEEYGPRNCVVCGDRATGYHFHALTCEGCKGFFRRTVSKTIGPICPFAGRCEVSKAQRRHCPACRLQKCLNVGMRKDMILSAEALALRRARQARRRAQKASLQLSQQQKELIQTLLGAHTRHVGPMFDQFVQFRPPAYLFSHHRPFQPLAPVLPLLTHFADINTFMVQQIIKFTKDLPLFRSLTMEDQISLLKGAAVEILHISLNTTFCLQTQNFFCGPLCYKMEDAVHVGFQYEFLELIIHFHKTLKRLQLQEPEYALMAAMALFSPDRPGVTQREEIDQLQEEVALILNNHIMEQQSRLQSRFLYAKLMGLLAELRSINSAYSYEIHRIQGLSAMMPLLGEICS

rat PPARα = target: T3, rat PPARα (Rattus norvegicus, UniProt P37230); experiment: Rat PPARα reporter gene assay in COS-1 cells; details: for Agonistic activity REC20 PPARα: concentration showing 20% of the agonistic activity of 30 μM BZF, ±SD; for PPARα agonistic activity (in words): up to 30 μM
T3 sequence (P37230 1-468): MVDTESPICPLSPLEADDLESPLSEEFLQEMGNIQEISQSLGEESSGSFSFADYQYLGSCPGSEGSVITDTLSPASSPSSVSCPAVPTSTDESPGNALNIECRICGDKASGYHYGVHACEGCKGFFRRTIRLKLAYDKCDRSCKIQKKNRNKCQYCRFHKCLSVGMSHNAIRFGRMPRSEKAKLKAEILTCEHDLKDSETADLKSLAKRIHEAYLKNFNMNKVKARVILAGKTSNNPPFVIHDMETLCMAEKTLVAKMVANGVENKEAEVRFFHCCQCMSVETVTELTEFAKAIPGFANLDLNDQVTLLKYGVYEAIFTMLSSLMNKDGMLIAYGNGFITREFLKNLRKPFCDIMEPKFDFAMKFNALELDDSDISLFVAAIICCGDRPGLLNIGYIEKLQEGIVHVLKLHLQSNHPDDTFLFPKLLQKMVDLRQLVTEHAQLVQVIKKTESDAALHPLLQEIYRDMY

rat PXR [2] = target: T1, rat PXR; details: microsomes of PB- and MC-treated rats, NADPH, vs boiled microsomes
How it was run: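 Test compound (1 μmol) incubated 30 min at 37 °C in 0.1 M K,Na-phosphate pH 7.4. Mix held an NADPH-generating system and liver microsomes (60 mg protein) from male SD rats given PB 80 mg/kg i.p. plus MC 25 mg/kg p.o. daily for 3 d. Boiled microsomes were the control. Ethyl acetate extract went into DMSO and onto transfected COS-1 cells for 24 h. Normalized firefly/Renilla fold vs vehicle; n=3, t-test.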

PXR agonistic activity (in words) (rat PXR [1])	PXR luciferase activity, fold compared to DMSO-treated cells (rat PXR [1]; 1 μM) [fold]	PPARα luciferase activity, fold (rat PPARα; 30 μM) [fold]	SMILES	Agonistic activity REC20 PXR (rat PXR [1])	Agonistic activity REC20 CAR (rat CAR)	Inverse agonistic activity RIC20 CAR (rat CAR)	CAR agonistic activity (in words) (rat CAR)	CAR inverse agonistic activity (in words) (rat CAR)	Agonistic activity REC20 PPARα (rat PPARα)	PPARα agonistic activity (in words) (rat PPARα)	PXR activity, fold compared with the control (rat PXR [1]; concentration range 1–30 μM)	Change of PXR activity upon incubation with rat liver microsomes (rat PXR [2])	CAR luciferase activity, fold (rat CAR; 30 μM) [fold]
weak PXR agonistic activity	–	–	OCc1cccc(Oc2ccccc2)c1 [PBAlc, 3-phenoxybenzyl alcohol]	- ^c (No effect (REC20 > 30 μM))	- ^c (No effect (REC20 > 30 μM))	- ^c (No effect (REC20 > 30 μM))	did not show CAR agonistic or inverse agonistic activity	did not show CAR agonistic or inverse agonistic activity	- ^c (No effect (REC20 > 30 μM))	–	–	–	–
inactive	–	–	O=C(O)c1cccc(Oc2ccccc2)c1 [PBAcid, 3-phenoxybenzoic acid]	- ^c (No effect (REC20 > 30 μM))	- ^c (No effect (REC20 > 30 μM))	- ^c (No effect (REC20 > 30 μM))	did not show CAR agonistic or inverse agonistic activity	did not show CAR agonistic or inverse agonistic activity	26.8 µM and 26.8 ± 21.3 µM	dose-dependent agonistic activity; also recorded: more active PPARα agonists than the parent compounds	–	–	–
–	3.2	–	CC(=O)[C@H]1[C@H](C#N)C[C@H]2[C@@H]3CC=C4C[C@@H](O)CC[C@]4(C)[C@H]3CC[C@@]21C [PCN, 5-Pregnen-3β-ol-20-one-16α-carbonitrile, reference compound]	0.0887 ± 0.0118 µM	–	–	–	–	–	–	–	–	–
–	–	2.4	CC(C)(Oc1ccc(CCNC(=O)c2ccc(Cl)cc2)cc1)C(=O)O [BZF, bezafibrate, reference compound]	–	–	–	–	–	3.68 ± 0.0944 µM	–	–	–	–

The remaining lines, values behind:

SMILES	PXR agonistic activity (in words) (rat PXR [1])	PXR luciferase activity, fold compared to DMSO-treated cells (rat PXR [1]; 1 μM) [fold]	PPARα luciferase activity, fold (rat PPARα; 30 μM) [fold]	Agonistic activity REC20 PXR (rat PXR [1])	Agonistic activity REC20 CAR (rat CAR)	Inverse agonistic activity RIC20 CAR (rat CAR)	CAR agonistic activity (in words) (rat CAR)	CAR inverse agonistic activity (in words) (rat CAR)	Agonistic activity REC20 PPARα (rat PPARα)	PPARα agonistic activity (in words) (rat PPARα)	PXR activity, fold compared with the control (rat PXR [1]; concentration range 1–30 μM)	Change of PXR activity upon incubation with rat liver microsomes (rat PXR [2])	CAR luciferase activity, fold (rat CAR; 30 μM) [fold]
O=Cc1cccc(Oc2ccccc2)c1 [PBAld, 3-phenoxybenzaldehyde]	inactive	–	–	- ^c (No effect (REC20 > 30 μM))	- ^c (No effect (REC20 > 30 μM))	- ^c (No effect (REC20 > 30 μM))	did not show CAR agonistic or inverse agonistic activity	did not show CAR agonistic or inverse agonistic activity	- ^c (No effect (REC20 > 30 μM))	weak activity; also recorded: more active PPARα agonists than the parent compounds	–	–	–
CC1(C)[C@H](C(=O)OCc2cccc(Oc3ccccc3)c2)[C@@H]1C=C(Cl)Cl [cis-permethrin]	–	–	–	0.329 ± 0.0472 µM	- ^c (No effect (REC20 > 30 μM))	- ^c (No effect (REC20 > 30 μM))	showed CAR agonistic activity at higher concentrations; also recorded: weak CAR agonistic activity	–	- ^c (No effect (REC20 > 30 μM))	–	about 3 fold	decreased	–
CC1(C)[C@H](C(=O)O[C@H](C#N)c2cccc(Oc3ccccc3)c2)[C@@H]1C=C(Br)Br [deltamethrin]	–	–	–	0.156 ± 0.0216 µM	–	–	–	–	- ^c (No effect (REC20 > 30 μM))	–	–	decreased	–
C[C@@H]1CC[C@H]2[C@@H](C)C(=O)O[C@@H]3O[C@@]4(C)CC[C@@H]1[C@]32OO4 [artemisinin, reference compound]	–	–	–	–	2.53 ± 4.02 µM	–	–	–	–	–	–	–	1.9
